The target in data set [1] is T1, 5-hydroxytryptamine receptor 1B (Homo sapiens, UniProt P28222). Briefly: Antagonist activity at 5HT1B receptor expressed in CHO cells by [35S]GTPgammaS assay. The class given is functional, cell-based. Set-up: concentration or dose not given beside the values. Background: Binding of GTPγS marks nucleotide exchange on a G protein.
In data set [2] the target is T1, 5-hydroxytryptamine receptor 1B. Briefly: Binding affinity to 5HT1B receptor expressed in CHO cells. The class given is cell-based. Put shortly: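 Frozen membranes from stably transfected CHO cells expressing 5-HT1B, 10 μg/well. Buffer: 50 mM Tris-HCl, 4 mM MgCl2, 4 mM CaCl2, 1 mM EDTA, pH 7.4. [3H]GR125743 at 0.5 nM final; nonspecific binding defined with 1 μM AZD1134. 11-point dilutions, 10 μM to 170 pM final. 1 h at room temperature, then WGA yttrium silicate SPA beads for 30 min. IC50 and Ki derived with Kenakin correction for ligand depletion.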

The target in data set [3] is 5-hydroxytryptamine receptor 2B (Homo sapiens) (UniProt P41595). Briefly: Inhibition of human 5HT2B receptor at 10 uM. In a few lines:
(§1)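 Radioligand binding assays from an outside panel of 100 targets, single concentration 10 μM, reported as % effect. Receptor species: human for 5-HT1A, 5-HT2A and 5-HT2B; guinea pig for 5-HT4.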

The next data set relates to Cavia porcellus. Briefly: Reversal of NXY041-induced hypothermia in sc dosed guinea pig. The class given is functional, organism-based.
Data set [4] has as its target 5-hydroxytryptamine receptor 2A (Homo sapiens) (UniProt P28223). Nature of the data set: Inhibition of human 5HT2A receptor at 10 uM. In a few lines:
as §1

Data set [5] has as its target 5-hydroxytryptamine receptor 4 (Cavia porcellus) (UniProt O70528). Briefly: Inhibition of guinea pig 5HT4 receptor at 10 uM. Put shortly: as §1
In data set [6] the target is T2, 5-hydroxytryptamine receptor 1A (Homo sapiens) (UniProt P08908).
T2 sequence (whole entry): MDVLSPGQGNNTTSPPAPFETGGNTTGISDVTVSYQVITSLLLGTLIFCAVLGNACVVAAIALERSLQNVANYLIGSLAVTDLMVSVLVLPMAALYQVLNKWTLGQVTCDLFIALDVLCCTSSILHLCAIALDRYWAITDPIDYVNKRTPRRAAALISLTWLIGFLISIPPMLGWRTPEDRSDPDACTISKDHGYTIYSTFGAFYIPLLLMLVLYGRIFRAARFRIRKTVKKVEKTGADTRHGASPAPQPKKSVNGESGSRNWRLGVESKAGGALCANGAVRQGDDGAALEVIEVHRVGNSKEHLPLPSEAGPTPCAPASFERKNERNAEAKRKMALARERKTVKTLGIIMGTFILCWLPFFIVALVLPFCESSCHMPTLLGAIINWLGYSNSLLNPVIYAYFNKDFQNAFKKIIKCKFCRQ
Briefly: Inhibition of human 5HT1A receptor at 10 uM. In a few lines: as §1

Data set [7] has as its system in vitro phospholipidosis assay (no protein target). Nature of the data set: in vitro. Particulars: human.

Calls of active or inactive are those of the source. The calls are words filed in the database; no cut-off is given here.

T1 sequence (P28222 whole entry): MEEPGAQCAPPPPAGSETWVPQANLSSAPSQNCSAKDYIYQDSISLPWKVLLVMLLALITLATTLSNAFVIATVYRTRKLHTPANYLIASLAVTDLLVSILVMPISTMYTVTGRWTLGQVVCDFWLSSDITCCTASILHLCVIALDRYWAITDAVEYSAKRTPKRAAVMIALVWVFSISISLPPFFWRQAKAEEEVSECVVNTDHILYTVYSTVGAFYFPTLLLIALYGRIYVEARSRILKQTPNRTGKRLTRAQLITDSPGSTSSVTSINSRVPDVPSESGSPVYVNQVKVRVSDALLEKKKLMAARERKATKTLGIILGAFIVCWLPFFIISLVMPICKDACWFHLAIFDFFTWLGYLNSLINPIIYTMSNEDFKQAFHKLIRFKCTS
Chain of 5-hydroxytryptamine receptor 2A (Homo sapiens) (P28223 whole entry): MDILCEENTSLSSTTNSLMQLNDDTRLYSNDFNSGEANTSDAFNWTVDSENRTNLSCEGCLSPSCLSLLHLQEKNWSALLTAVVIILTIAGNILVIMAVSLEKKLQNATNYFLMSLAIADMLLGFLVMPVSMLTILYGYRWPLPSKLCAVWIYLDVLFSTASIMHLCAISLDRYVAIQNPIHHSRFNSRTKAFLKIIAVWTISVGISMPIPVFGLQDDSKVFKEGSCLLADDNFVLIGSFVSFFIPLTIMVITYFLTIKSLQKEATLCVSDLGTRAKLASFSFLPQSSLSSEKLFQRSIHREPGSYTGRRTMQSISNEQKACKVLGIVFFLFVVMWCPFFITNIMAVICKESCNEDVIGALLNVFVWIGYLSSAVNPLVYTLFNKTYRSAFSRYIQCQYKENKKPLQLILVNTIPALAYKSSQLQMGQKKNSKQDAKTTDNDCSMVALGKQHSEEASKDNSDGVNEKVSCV
Chain of 5-hydroxytryptamine receptor 2B (Homo sapiens) (P41595 whole entry): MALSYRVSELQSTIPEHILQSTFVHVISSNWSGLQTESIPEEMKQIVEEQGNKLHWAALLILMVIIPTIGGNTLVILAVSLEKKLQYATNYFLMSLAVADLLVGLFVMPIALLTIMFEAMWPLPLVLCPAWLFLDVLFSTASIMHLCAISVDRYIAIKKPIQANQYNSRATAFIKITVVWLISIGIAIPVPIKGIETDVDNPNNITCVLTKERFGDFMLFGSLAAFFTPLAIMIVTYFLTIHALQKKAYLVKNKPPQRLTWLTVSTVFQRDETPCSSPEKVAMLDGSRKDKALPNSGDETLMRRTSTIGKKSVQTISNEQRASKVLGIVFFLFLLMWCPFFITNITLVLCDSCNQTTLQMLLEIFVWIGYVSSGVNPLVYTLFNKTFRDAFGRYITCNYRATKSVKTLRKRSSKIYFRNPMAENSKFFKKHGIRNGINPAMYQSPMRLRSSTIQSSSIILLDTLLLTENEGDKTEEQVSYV
Chain of 5-hydroxytryptamine receptor 4 (Cavia porcellus) (O70528 whole entry): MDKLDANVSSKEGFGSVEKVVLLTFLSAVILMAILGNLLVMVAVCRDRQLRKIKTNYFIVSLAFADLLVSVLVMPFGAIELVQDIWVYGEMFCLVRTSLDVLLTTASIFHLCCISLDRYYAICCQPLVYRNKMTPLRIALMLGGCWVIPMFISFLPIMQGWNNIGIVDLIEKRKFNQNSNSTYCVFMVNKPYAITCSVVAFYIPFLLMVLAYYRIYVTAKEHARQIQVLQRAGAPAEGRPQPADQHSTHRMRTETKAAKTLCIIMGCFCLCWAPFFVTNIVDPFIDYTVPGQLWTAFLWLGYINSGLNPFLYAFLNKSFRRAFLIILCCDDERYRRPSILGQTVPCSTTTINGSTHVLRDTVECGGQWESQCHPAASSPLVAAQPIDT

By Ki is commonly meant a dissociation constant, usually derived from enzyme kinetics or from competition with a known ligand. For `CCC(=O)N1CCN(c2ccc(NC(=O)c3cc(=O)c4cc(F)cc(N5CCN(C)CC5)c4o3)cc2)CC1`, in data set [1], the Activity was 150%. For the same compound, the Ki in data set [2] was found to be 1.7 nM.
On the same counts, the results for `COC1(c2ccc(NC(=O)C3CCc4cc(F)cc(-c5c(C)nn(C)c5C)c4O3)cn2)CCOCC1` (stereo unspecified) are 62% and 0.96 nM.
Compound `Cc1n[nH]c(C)c1-c1ccc(C)c2c(=O)cc(C(=O)Nc3ccc(N4CCOCC4)cc3)[nH]c12` gave an Activity in data set [1] of 33%.
In general, inhibition refers to the change of the read-out against control, counted positive when it falls. With `COC1(c2ccc(NC(=O)c3cc(=O)c4cc(F)cc(-c5c(C)nn(C)c5C)c4o3)cn2)CCOCC1`, the inhibition in data set [3] is 4%; in data set [4], -5%; in data set [5], 30%; in data set [6] it was -8%. In addition, the outcome with Cavia porcellus was Active. The compound further yielded an Activity in data set [1] of 90%. For the same compound, the Ki in data set [2] is 0.43 nM.
Turning to `COc1cc2c(c(N3CCN(C)CC3)c1)O[C@@H](C(=O)Nc1ccc(N3CCOCC3)cc1)CC2`, the Activity in data set [1] was 120%. In data set [2], this compound displayed a Ki of 12 nM.
For the compound `Cc1n[nH]c(C)c1-c1ccc(C)c2c(O)cc(C(=O)Nc3ccc(N4CCOCC4)cc3)nc12`, the inhibition at 300 µM in data set [7] was found to be 12%. For the same compound, in data set [2], affinity was put at a Ki of 9.3 nM.

Source of the values: ChEMBL document CHEMBL1156870, “De novo design of a picomolar nonbasic 5-HT(1B) receptor antagonist” (J Med Chem, 2010).
